Measurements pooled from the literature.
Compare with care: the assays were run in different laboratories.
Effect on: cell growth or viability

| Compound | cell line | technique | concentration | time | measurement | value |
| --- | --- | --- | --- | --- | --- | --- |
| Cc1nc(NC(=O)N2CCC[C@H]2C(N)=O)sc1-c1ccnc(C(C)(C)C(F)(F)F)c1 | TCC-SUP | ATP luminescence |  | 5 days | EC50 | 3.07 µM |
| C=C(NC(=O)C(=C)NC(=O)c1csc(C2=N[C@@H]3c4csc(n4)[C@H]4NC(=O)c5csc(n5)[C@H]([C@](C)(O)[C@@H](C)O)NC(=O)[C@H]5CSC(=N5)/C(=C/C)NC(=O)[C@H]([C@@H](C)O)NC(=O)c5csc(n5)[C@]3(CC2)NC(=O)[C@H](C)NC(=O)C(=C)NC(=O)[C@H](C)NC(=O)[C@H]([C@@H](C)CC)N[C@@H]2C=Cc3c([C@H](C)O)cc(nc3[C@H]2O)C(=O)O[C@@H]4C)n1)C(N)=O | LNCaP |  |  |  | EC50 | 4.4 µM |
| COc1ccc(-c2nn(-c3ccccc3)cc2C=Nc2c(N)nc(S)nc2O)cc1 | Jurkat |  |  | 48 h | CC50 | 17.3 µM |
| C[C@H](Nc1ccc2c(c1)OCCn1cc(N3C(=O)OC[C@H]3C(F)F)nc1-2)C(N)=O | TCC-SUP | ATP luminescence |  | 5 days | EC50 | 0.0516 µM |
| Cc1c(-c2ccc(N3CCc4cccc(C(=O)Nc5nc6ccccc6s5)c4C3)nc2C(=O)O)cnn1CC12CC3CC(C1)CC(C(=O)NCCCCCCNc1cccc4c1C(=O)N(C1CCC(=O)NC1=O)C4=O)(C3)C2 (stereo not shown) | MOLT-4 | MTS |  | 48 h | IC50 | 0.0162 µM |
| Cc1c(Cl)c(=O)oc2cc(OCCCCSC#N)ccc12 | MIA PaCa-2 | SRB |  |  | GI50 | 8.2 µM |
| Cc1c(-c2ccc(N3CCc4cccc(C(=O)Nc5nc6ccccc6s5)c4C3)nc2C(=O)NCCCCCCNc2cccc3c2C(=O)N(C2CCC(=O)NC2=O)C3=O)cnn1CC12CC3CC(CC(C3)C1)C2 (stereo not shown) | MOLT-4 | MTS |  | 48 h | IC50 | 1.03 µM |
| O=c1[nH]ncc(NN=Cc2cn(-c3ccccc3)nc2-c2ccccc2)c1Cl | Jurkat |  |  | 48 h | CC50 | 3.66 µM |
| O=C(C[C@@H](C(F)F)n1ccc(F)n1)N1CCC(O)(Cn2cnc3c(cnn3-c3ccc(F)cc3)c2=O)CC1 | LNCaP | CCK-8 | 1.524 nM |  | viability | 90% |
| Nc1nc(S)nc(O)c1N=Cc1cn(-c2ccccc2)nc1-c1ccccc1 | Jurkat |  |  | 48 h | CC50 | 17.3 µM |
| N#CSCCCCOc1ccc2c(-c3ccccc3)cc(=O)oc2c1 | MIA PaCa-2 | SRB |  |  | GI50 | 28 µM |
| Nc1nc(S)nc(O)c1N=Cc1cn(-c2ccccc2)nc1-c1ccc([N+](=O)[O-])cc1 | Jurkat |  |  | 48 h | CC50 | > 40 µM |
| Cc1nc(Nc2ncc(C(=O)Nc3c(C)cccc3Cl)s2)cc(N2CC[C@H](O)C2)n1 | Jurkat | ATP luminescence | 10 µM | 72 h | inhibition | 47% |
